Tests used:
[1] = tested on: Severe acute respiratory syndrome coronavirus 2; test: Binding affinity to N-terminal 6-histidine tagged Severe acute respiratory syndrome coronavirus 2 nucleocapsid protein overexpressed in Escherichia coli BL21 (DE3) assessed as response unit by SPR assay
In short: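 Single-concentration binding screen: compounds at 200 μM over a surface carrying >10000 RU NPro. 120 s contact, 180 s dissociation, running buffer with 5% DMSO, solvent correction applied. Running buffer served as negative control.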

[2] = Binding affinity to N-terminal 6-histidine tagged Severe acute respiratory syndrome coronavirus 2 nucleocapsid protein overexpressed in Escherichia coli BL21 (DE3) assessed as dissociation constant by SPR assay

Row | SMILES | Activity [1] | Kd [2]
1 | CCC(=O)Nc1cccc2c1N(CC)Cc1cc(OC)c(OC)cc1-2 | 10.6 RU | 
2 | CCN1Cc2cc(OC)c(OC)cc2-c2cccc(NC(C)=O)c21 | 14.3 RU | 
3 | CCN1Cc2cc(OC)c(OC)cc2-c2cccc(NCC(F)(F)F)c21 | 125 RU | 10.4 µM
4 | CCc1cccc2c1N(C)Cc1cc(OCc3cc(C)nn3C)c(OCc3cc(C)nn3C)cc1-2 | 211 RU | 10.8 µM
5 | CCN1Cc2cc(OC)c(OC)cc2-c2cccc(N)c21 | 145 RU | 
6 | Cc1cccc2c1N(C)Cc1cc(O)ccc1-2 | 35 RU | 
7 | COc1cc2c(cc1OC)-c1cccc(C)c1N(C(=O)C(F)(F)F)C2 | 57.5 RU | 
8 | CCn1c(=O)c2cc(OC)c(OC)cc2c2cccc(C(=O)O)c21 | 33.5 RU | 
9 | COc1cc2cnc3c(C)cccc3c2cc1OC | 29.4 RU | 
10 | CCn1c(=O)c2cc(OC)c(OC)cc2c2cccc(NC(C)=O)c21 | 17.7 RU | 
11 | CCN1Cc2cc(OC)c(OC)cc2-c2cccc(NC(=O)C(F)(F)F)c21 | 101 RU | 
12 | CCc1cccc2c1ncc1ccc(OC)cc12 | 30.7 RU | 
13 | CCc1cccc2c1N(C(=O)CBr)Cc1ccc(OC)cc1-2 | 22 RU | 
14 | CCn1c(=O)c2cc(OC)c(OC)cc2c2cccc(NC(=O)CCC(=O)OC)c21 | 13.1 RU | 
15 | CCN1Cc2cc(OC)c(OC)cc2-c2cccc(NC(=O)C(C)C)c21 | 11.8 RU | 
16 | CCn1c(=O)c2cc(OC)c(OC)cc2c2cccc(N)c21 | 23.1 RU | 
17 | COc1ccc2c(c1)CN(C)c1c(C)cccc1-2 | 34.9 RU | 

From ChEMBL document CHEMBL5131398, “Novel nucleocapsid protein-targeting phenanthridine inhibitors of SARS-CoV-2” (Eur J Med Chem, 2022)
